Laboratory results: ChEMBL document CHEMBL1124291, “New actinomycin D analogues as superior chemotherapeutic agents against primary and advanced colon tumors and colon xenografts in nude mice” (J Med Chem, 1988)

Assays:
MC-38 [1] = test: Activity against advanced carcinoma C38 Tumor in CDF1 Mice at dose 0.30 mg/ kg measured as % inhibition of tumor; type: functional; details: Mus musculus
B16 [2] = test: in vivo Antitumor activity against B16 melanoma cells at a optimal dose 300 ug/Kg /inj measured as %ILS (%increase life span); type: functional; details: Mus musculus
In short: (§1)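 BDF1 mice in groups of nine were implanted ip on day 0 with 0.2 mL of 1:5 (w/v) B16 melanoma brei; drugs were given ip. Survival is reported as median survival time in days with range, and as %ILS, with survivors counted on day 65 out of total injected.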

B16 [3] = test: in vivo Antitumor activity against B16 melanoma cells at dose 300 ug/Kg /inj measured as Mean survival time (MST); type: functional, Mus musculus; in short: as §1
MC-38 [4] = test: Mean survival time of treated / untreated group x100. (number of over 100-day survivors/number of total mice in the group) at a dose 0.30 mg/kg; type: functional, Mus musculus; details: dose 0.3 mg/kg
In short: (§2)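 CDF1 mice were implanted sc on day 0 with colon 38 adenocarcinoma fragments (70 mg) and given iv drug on days 1, 5 and 9. %T/C = median survival of treated / untreated × 100. Number of mice surviving over 100 days / group total is given in parentheses.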

MC-38 [5] = test: Activity against advanced carcinoma C38 Tumor in CDF1 Mice at dose 0.60 mg/ kg measured as % inhibition of tumor; type: functional; details: Mus musculus
MC-38 [6] = test: Activity against advanced carcinoma C38 Tumor in CDF1 Mice at dose 1.20 mg/ kg measured as % inhibition of tumor; type: functional; details: Mus musculus
MC-38 [7] = test: Number of toxic deaths/number of mice in a group of non tumored mice treated in parallel with the tumor-bearing mice and observed for 100 days at a dose 1. 20 mg/Kg; value given as 2/9; type: toxicity, cell-based; details: mouse, in vivo, 2400 h
In short: (§3)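 Non-tumored CDF1 mice were treated in parallel with colon 38 tumor-bearing mice: iv injections on days 1, 5 and 9, groups of nine. Deaths were counted over 100 days of observation and reported as toxic deaths / mice in group.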

MC-38 [8] = test: Mean survival time of treated / untreated group x100. (number of over 100-day survivors/number of total mice in the group) at a dose 1.20 mg/kg; type: functional, Mus musculus; details: dose 1.2 mg/kg; in short: as §2
MC-38 [9] = test: Number of toxic deaths/number of mice in a group of non tumored mice treated in parallel with the tumor-bearing mice and observed for 100 days at a dose 0.30 mg/Kg; value given as 0/9; type: functional, Mus musculus; in short: as §3
MC-38 [10] = test: Number of toxic deaths/number of mice in a group of non tumored mice treated in parallel with the tumor-bearing mice and observed for 100 days at a dose 0.60 mg/Kg; value given as 1/9; type: toxicity; details: mouse, in vivo, 0.6 mg/kg, 2400 h; in short: as §3
MC-38 [11] = test: Mean survival time of treated / untreated group x100. (number of over 100-day survivors/number of total mice in the group) at a dose 0.60 mg/kg; type: functional, Mus musculus; details: dose 0.6 mg/kg; in short: as §2
HT-29 [12] = test: 50% inhibition of incorporationf precursor [3H]thymidine into DNA HT-29 cell lines; type: functional, cell-based; details: Homo sapiens, HT-29, 2 h
In short: (§4)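 HT-29 colon carcinoma monolayers, 10^4 cells per well, five wells per concentration. Drug exposure lasted 2 h, with [³H]thymidine and [2-¹⁴C]uridine (0.5 μCi each) added for the last hour. Cells were washed, trypsinized, counted and precipitated onto glass-fiber filters with 10% TCA. Acid-precipitable radioactivity was measured. IC50 is the concentration inhibiting 50% of incorporation; data are averages of replicate experiments.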

P388 [13] = test: 50% inhibition of incorporation of precursor [3H]thymidine into DNA P388 cell lines; type: functional, cell-based; details: Mus musculus, P388, 2 h
P388 [14] = test: 50% inhibition of incorporation precursor [14C]uridine into RNA P388 cell lines; type: functional, cell-based; details: Mus musculus
Rattus norvegicus [15] = species on record: Rattus norvegicus; test: Percent of the protein conjugates isolated from incubation mixture containing rat microsomes; type: functional
In short: (§5)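 Tritiated analogues were incubated with two systems. (T) sonicated P388 cell homogenates, 37 °C for 16 h. (M) liver microsomes from phenobarbital-induced rats, 6 h with an NADPH-generating system (glucose-6-phosphate dehydrogenase plus glucose 6-phosphate). Metabolites and water-soluble conjugates were isolated, separated by HPLC and expressed as percentages.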

Rattus norvegicus [16] = species on record: Rattus norvegicus; test: Percent of the tissue bound conjugates isolated from incubation mixture containing rat microsomes; type: functional; in short: as §5
Rattus norvegicus [17] = species on record: Rattus norvegicus; test: Percent of the unconverted isolated from incubation mixture containing rat microsomes; type: functional; in short: as §5
Rattus norvegicus [18] = species on record: Rattus norvegicus; test: Percent of the SAD isolated from incubation mixture containing tumor cell homogenate(T) after 7.7 min; type: functional; in short: as §5
Rattus norvegicus [19] = species on record: Rattus norvegicus; test: DNA-cleaving ability expressed as % of closed circular pBR322 DNA cleaved at 100 uM conc 100 uM; type: functional
In short: (§6)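 pBR322 DNA (200 μM nucleotides) in 10 mM Tris·HCl pH 7.8 and 50 mM NaCl, with 4 mM Na₂S₂O₄ and 100 μM FeCl₂. Incubated with drug for 1 h at 20 °C, kept air-saturated. Supercoiled and open-circular forms were separated by agarose gel electrophoresis, stained with ethidium bromide and quantitated by densitometry. % cleaved was calculated from the open- and closed-circular amounts.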

Rattus norvegicus [20] = species on record: Rattus norvegicus; test: DNA-cleaving ability expressed as % of closed circular pBR322 DNA cleaved […] conc 50 uM; type: functional; in short: as §6
Rattus norvegicus [21] = species on record: Rattus norvegicus; test: Percent of the unidentified metabolites isolated from incubation mixture containing rat microsomes; type: functional; in short: as §5
Rattus norvegicus [22] = species on record: Rattus norvegicus; test: The formation of adrenochrome from epinephrine in the absence of SOD(super oxide dismutase); type: functional
In short: (§7)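 Drug-stimulated superoxide generation with rat liver microsomal enzymes and NADPH as cofactor. NADPH oxidation was read at 340 nm. Adrenochrome formed from epinephrine was read at 480 nm, with or without superoxide dismutase. % stimulation = [(drug-stimulated rate − basal rate)/basal rate] × 100. Values are mean ± standard error of triplicate analyses.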

Rattus norvegicus [23] = species on record: Rattus norvegicus; test: The formation of adrenochrome from epinephrine in the presence of SOD(super oxide dismutase); + denotes ' Inhibited'; type: functional; in short: as §7
Rattus norvegicus [24] = species on record: Rattus norvegicus; test: Stimulation of NADPH oxidation in the presence of rat liver microsomes; type: functional; in short: as §7
HT-29 [25] = test: 50% inhibition of incorporationf precursor [3H]thymidine into RNA HT-29 cell lines; type: functional, cell-based; details: Homo sapiens, HT-29, 2 h; in the assay text read “[14C]uridine” for “[3H]thymidine”; in short: as §4
[26] = DNA-cleaving ability expressed as % of closed circular pBR322 DNA cleaved at 10 uM conc 10 uM
pBR322 plasmid DNA = test: DNA-cleaving ability expressed as % of closed circular pBR322 DNA cleaved […]
Rattus norvegicus [27] = species on record: Rattus norvegicus; test: Percent of the SAD isolated from incubation mixture containing rat micro somes, after 20.0 min
P388 (Mus musculus) [28] = test: Percent of the unconverted isolated from incubation mixture containing tumor cell homogenate(T)
P388 (Mus musculus) [29] = test: Percent of the protein conjugates isolated from incubation mixture containing tumor cell homogenate(T)
P388 (Mus musculus) [30] = test: Percent of the tissue bound conjugates isolated from incubation mixture containing tumor cell homogenate(T)
P388 (Mus musculus) [31] = test: Percent of the unidentified metabolites isolated from incubation mixture containing tumor cell homogenate(T)
P388 [32] = test: Antitumor activity in P388/ADR (adriamycin resistant) in male BDF1 mice measured as optimal dose at dose 0.10-1.0 mg/kg/ inj, inp
Mus musculus = species on record: Mus musculus; test: Percent of the SAD glucuronide and/or sulfate isolated from incubation mixture containing tumor cell homogenate(T) after 8.0, 10.5 min

Cc1c2oc3c(C)c4oc(CC(=O)NCCCCN)nc4c(C(=O)N[C@@H]4C(=O)N[C@H](C(C)C)C(=O)N5CCC[C@H]5C(=O)N(C)CC(=O)N(C)[C@@H](C(C)C)C(=O)O[C@@H]4C)c3nc-2c(C(=O)N[C@@H]2C(=O)N[C@H](C(C)C)C(=O)N3CCC[C@H]3C(=O)N(C)CC(=O)N(C)[C@@H](C(C)C)C(=O)O[C@@H]2C)c(N)c1=O
inhibition in vivo at 0.3 mg/kg (MC-38 [1]): 80%
ILS at 0.3 mg/kg (B16 [2]): 114%
MST (B16 [3]): 62
T/C (MC-38 [4]): 170%
inhibition in vivo at 0.6 mg/kg (MC-38 [5]): 93%
inhibition in vivo at 1.2 mg/kg (MC-38 [6]): 94%
Toxic deaths (MC-38 [7]): 2
T/C (MC-38 [8]): 231%
Toxic deaths (MC-38 [9]): 0
Toxic deaths (MC-38 [10]): 1
T/C (MC-38 [11]): 250%
IC50 (HT-29 [12]): 365 nM
IC50 (P388 [13]): 430 nM
IC50 (P388 [14]): 55 nM
Activity (Rattus norvegicus [15]): 10%
Activity (Rattus norvegicus [16]): 5%
Activity (Rattus norvegicus [17]): 10%
Activity (Rattus norvegicus [18]): 20%
Activity (Rattus norvegicus [19]): 58%
Activity (Rattus norvegicus [20]): 50%
Activity (Rattus norvegicus [21]): 8%
Adrenochrome formation (Rattus norvegicus [22]): 22.1 nM min-1 (mg of protein)-1
Adrenochrome formation (Rattus norvegicus [23]): Inhibited
NADPH oxidation (nM min-1 (mg of protein)-1) (Rattus norvegicus [24]): 87.1
IC50 (HT-29 [25]): 65 nM
Activity [26]: 40%
Activity (pBR322 plasmid DNA): 45%
Activity (Rattus norvegicus [27]): 65%
Activity (P388 (Mus musculus) [28]): 20%
Activity (P388 (Mus musculus) [29]): 8%
Activity (P388 (Mus musculus) [30]): 5%
Activity (P388 (Mus musculus) [31]): 5%
optimal dose (P388 [32]): 1 mg/kg
Activity (Mus musculus): 40%
